Measurements taken from the RNAGym collection of RNA variant scans (doi:10.1126/science.aae0568).
Variants at the floor of the assay were thinned out.

B1: tRNA (parent)
chain: GUUCCGUUGGCGUAAUGGUAACGCGUCUCCCUCCUAAGGAGAAGACUGCGGGUUCGAGUCCCGUACGGAACG

Variants of: B1
Test: yeast fitness relative to wild type (ratio to wild type); higher = fitter; tRNA-Arg(CCU), competitive growth, 37 C, YPD
Summary of the method: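 Amplicons of the tRNA-Arg(CCU) gene were sequenced, 100-nucleotide paired-end, from the start population and from each end population of a pooled yeast competition. The competition, in six parallel replicates, lasted 24 hours in YPD at 37°C. Fitness relative to wild type was calculated from changes in genotype frequencies. Genotypes had to have ≥ 100 starting reads, and estimates < 0.5 were set to 0.5.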

| Variant | yeast fitness |
| --- | --- |
| GUUUCGUUGGCGUGAUGGUAACGCGUCUCCCUCCUAAGGAGAAGAGUGCGGGUUCGAGUCCCGUACGGAACG | 0.659 |
| GUUGCGUCGGCGUAAAGGUACCGGGUCUCCCUCCUAAGGAGAAGCCUACGGGUUCGAGUCCCGUACAGAACG | 0.53 |
| GUUGCGUUGGCGUAAUGGAAGCGCGUCUCCCUCCUAAGGAGAAGACUGCGGCUUGGAGUCCCGUACGGAACG | ≤ 0.5 |
| GUUGCGUUGGCGUAAUGGUAACGCGUCUCCCUCCUAAGGAGAAGACUGCGGGUUCGAGCCCCGUACGGCACG | 0.778 |
| GUUGCGUUGGCGUAAUGGUAACGCGUCUCCCUCCCAAGGAGAAGACUGCGGGUUGGAGUCCCGUACGGAACG | ≤ 0.5 |
| GUUUCGUUGGCGUGAUGGUAACGCGUCUCCCUCCUAAGGAGAAGCCUGCGGGUUCGAGUCCCGUACGGAACG | 0.542 |
| GUUGCGUUGGCGUAAUGGUAACGCGUCUCCCUCCUAAGGAGAAGACUGCGGGAUCGAGUCCCGUCCGGAACG | ≤ 0.5 |
| GUUGCGUUGGCGUAAAGGUAACGCGUCUCCCUCCUAAGGAGACGACUGCGGGUUCGAGUCCCGUACGGAACG | ≤ 0.5 |
| GUUGCGUUGGCGGAAUGGUAACGCGUCUCCCUCCUAAGGAGAAGACUGCGGGUUCGAGUCCCGUACGGAACG | 0.882 |
| GUUGCGUUGGCGCAAUGGUAACGCGUCUCCCUCCUAAGGAGAAGACUGCGGGUUCGAGUCCCGUACGGAACG | 0.886 |
| GUUGCGUUGGCGUAAUGGUAACGCGUCUCCCCCCUAAGGAGAAGACUGCGGGUUCGAGUCCCGUACGGAACG | 0.944 |
| GUUGCGUUGGCGUAAUGGUAACGCGUCUCCCACCUAAGGAGAAGACUGCGGGUUCGAGUCCCGUACGGAACG | 0.864 |
| GUUGCGUUGGCGUAAUGGUAACGCGUCUCCCCCCUAAGGAGAAGUCUGCGGGUUCGAGUCCCGUACGGAACG | 0.537 |
| GUUGCGUGAGUGUAAUGGUAACGCGUCUCCCUCGUAAGGAGAAGACUGUGGGUUCGAGUCCCGUACGGAACG | ≤ 0.5 |
| GUUGCGUUGGCGUAAUGGUAACGCGUCUCCCUCCUAAGGAGAAGACUGCGGGCUCGAGUCCCGUACGGAACG | 0.776 |
| GUUGCGUUGGCGUAAUGGUAACGCGUCUCCCUCCUAAGGAGAAGACCGCGGGUUCGAGGCCCGUACGGAACG | ≤ 0.5 |
| GUUGCGUUGGCGUAAAGGUAACGCGUCUCCCUCCUCAGGAGAAGACUGCGGGUGCGAGUUCCGUACGGAGCG | ≤ 0.5 |
| GUUGCGUUGGCGAAAUGGUAACGCGUCUCCCUGCUGAGGAGAAGACUGCGGGUUCGAGUCCCGUACGGAACG | ≤ 0.5 |
| GUUGCGUUGGCGUAAUGGUAACGCGUCUCCCUCCUAAGGAGAAGACUGCGGGUUCGAGUCCCGCACGCAACG | 0.632 |

| Variant | yeast fitness |
| --- | --- |
| GUUGCGUGGGCGUAAUGGUAACGCGUCUCCCUCCUAAGGAGCAGACUGCGGGUUUGAGUCCCGUACGGAACG | ≤ 0.5 |
| GUUUCGUUGGCGUGAUGGUCACGCGUCUCCCUCUUAAGGAGAAGACUGCGGGUUUGAGUCCCGUACGGAACG | ≤ 0.5 |
| GUUGCGUUGGCGUAAUGGUAACGCGACUCCCUCCUAAGGAGAAGACUGUGGGUUCGAGUCCCGUACGGAACG | ≤ 0.5 |
| GUUGCGUUGGCGAAAUGGUAACGCGUCUCCCUCCUAAGGAGAAGACUGCGGGUUCGAGUCCCGUACGCAACG | 0.541 |
| GUUGCGUUGGCGUAAUGGUAACGCGUCUCCCACGUAAGGACAAGACUGCGGGUUCGAGUCCCGUACGAAACG | ≤ 0.5 |
| GUUUCGUUGGCGUGAUGGUAACGCGUCUACCUCCUAAGGAGAAGACUGCGGGUUCGAGUCCCGUACGGAACG | ≤ 0.5 |
| GUUGCGUUGGCGUAAUGGUAACGCGCCUCCCUCCUAAGGAGAAGACUGCGGGUUCGAGUCCCGUACGGAACG | 0.993 |
| GUUGCGUUGGCGUAAUGGUAACGCGACUCCCUCCUAAGGAGAAGACUGCGGGUUCGAGUCCCGUACGGAACG | 0.796 |
| GUUGCGUUGGCGUAAUGGUAACGCGGCUCCCUCCUAAGGAGAAGACUGCGGGUUCGAGUCCCGUACGGAACG | 0.856 |
| GUUGCGUUGGCGUAAUGGUAACGCGUCUCCCUCCUAAGGAGAAGACGGCGGGUUCGAGACCCGUAAGGAACG | ≤ 0.5 |
| GUUGCGUUGGCGCAAUGGUAACGCGUCUCCCUCCUAAGGAGAAGACUGUGGGUUCGAGUGCCGUUCGGAACG | ≤ 0.5 |
| GUUUCGUUGGCGUUAUGGUAAUGCGUCUCCCUCCUAAGGUGAACACUGCGGGUUCGCGUCCCGUACGGAACG | ≤ 0.5 |
| GUUGCGUUGGCGUAAUGGAAACGCGUAUCCCUCCUAAGGAGAAGACUGCGGGUUCGAGUCCCGUACGGAACG | 0.741 |
| GUUGCGUGAGUGUAAUGGUAACGCGUCUCCCUCCUAAGGAGAAGACUGAGGGUUCGAGUCCCGUACGGAACG | ≤ 0.5 |
| GUUGCGUUGGCGUAAUGGGAACGCGUCUCCCUCCUAAGGAGAAGACUGCGGGUUCGAGUCCCGUACGGUACG | ≤ 0.5 |
| GUUUCGUUGGCGUGGUGGUAAUGCGUCUCCCUCCUAAGGAGAAGAUUGCGGGUUCGAGUCCCGUACGGAUCG | ≤ 0.5 |
| GUUGCGUUGGCGUAAUGGUAACGCGUCUCCCGUCUAUGGAGAAGACUGCGGGUUCGAGUCCCGUGCGGAACG | ≤ 0.5 |
| GUUGCGUUGGCGAAAUGGUAACGCGUCUUCCUCCUAAGGCGAAGACUGCGGGUUCGAGUCCCGUACGGAACG | ≤ 0.5 |
